Measurements published in ChEMBL document CHEMBL4033790, “Design and Synthesis of Novel Deuterated Ligands Functionally Selective for the γ-Aminobutyric Acid Type A Receptor (GABAAR) α6 Subtype with Improved Metabolic Stability and Enhanced Bioavailability” (J Med Chem, 2018).

How the values were obtained:
[1] = Metabolic stability in mouse liver microsomes assessed as parent compound remaining at 10 uM after 60 mins by LC-MS analysis; type: ADME, microsome; settings: read-out: Stability
How it was run: (§1)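 The 60 min samples of the microsomal incubation (10 μM compound, human or mouse liver microsomes at 0.5 mg/mL, NADPH regenerating system, 37 °C) were analysed by LC-MS. Detection used SIM mode with dual ESI/APCI ionization, calibrated to the retention times and masses of the parent and its O-demethylated metabolites. Peak intensities were measured.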

[2] = Tmax in Wistar rat brain at 10 mg/kg, ip administered as single dose by HPLC-MS/MS analysis; type: ADME, organism-based
How it was run: (§2)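 Male Wistar rats (250–350 g) received a single i.p. dose of 10 mg/kg as a 5 mg/ml suspension in 85% water, 14% propylene glycol and 1% Tween 80. Three rats per time point were sacrificed at 5, 20, 60, 180 and 720 min for plasma and brain. Samples were cleaned up by solid-phase extraction and quantified by HPLC-MS/MS.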

[3] = Metabolic stability in human liver microsomes assessed as parent compound remaining at 10 uM after 60 mins by LC-MS analysis; type: ADME, microsome; settings: read-out: Stability; how it was run: as §1
[4] = target: Voltage-gated inwardly rectifying potassium channel KCNH2 (Homo sapiens, UniProt Q12809); assay: Displacement of [3H]-dofetilide from human ERG expressed in HEK cell membranes at >10 uM after 60 to 90 mins by scintillation counting
Sequence of Voltage-gated inwardly rectifying potassium channel KCNH2 (Q12809 whole entry): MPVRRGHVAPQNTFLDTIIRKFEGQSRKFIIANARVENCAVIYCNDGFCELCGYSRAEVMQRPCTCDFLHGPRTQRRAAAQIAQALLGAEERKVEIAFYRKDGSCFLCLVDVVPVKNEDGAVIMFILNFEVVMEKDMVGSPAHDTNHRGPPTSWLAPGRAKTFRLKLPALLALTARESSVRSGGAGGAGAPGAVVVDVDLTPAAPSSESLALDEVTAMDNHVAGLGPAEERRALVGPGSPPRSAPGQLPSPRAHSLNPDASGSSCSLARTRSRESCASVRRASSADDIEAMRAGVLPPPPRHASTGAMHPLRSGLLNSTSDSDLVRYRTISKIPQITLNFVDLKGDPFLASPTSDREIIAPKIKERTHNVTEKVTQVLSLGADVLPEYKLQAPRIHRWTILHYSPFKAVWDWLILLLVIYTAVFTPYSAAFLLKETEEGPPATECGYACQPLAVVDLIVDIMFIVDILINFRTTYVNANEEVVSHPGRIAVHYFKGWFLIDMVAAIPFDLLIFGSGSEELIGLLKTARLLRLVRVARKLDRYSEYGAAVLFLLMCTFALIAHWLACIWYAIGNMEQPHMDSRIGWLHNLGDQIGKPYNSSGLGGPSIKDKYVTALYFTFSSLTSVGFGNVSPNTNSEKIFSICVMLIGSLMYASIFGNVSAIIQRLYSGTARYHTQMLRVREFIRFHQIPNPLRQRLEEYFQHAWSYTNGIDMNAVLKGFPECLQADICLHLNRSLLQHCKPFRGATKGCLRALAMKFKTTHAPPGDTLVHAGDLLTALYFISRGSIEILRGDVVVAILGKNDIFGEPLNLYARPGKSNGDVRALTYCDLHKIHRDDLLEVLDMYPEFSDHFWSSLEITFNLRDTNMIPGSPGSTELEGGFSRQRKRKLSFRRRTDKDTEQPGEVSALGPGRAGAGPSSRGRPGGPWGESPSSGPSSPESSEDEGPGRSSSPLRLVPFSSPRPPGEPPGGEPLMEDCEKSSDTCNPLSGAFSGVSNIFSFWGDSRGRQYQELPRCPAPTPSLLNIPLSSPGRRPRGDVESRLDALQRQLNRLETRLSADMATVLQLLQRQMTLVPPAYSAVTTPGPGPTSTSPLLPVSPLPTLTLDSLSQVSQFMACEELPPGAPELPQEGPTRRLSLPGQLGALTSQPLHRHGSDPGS

Mus musculus [5] = assay: Neurotoxicity in Swiss Webster mouse assessed as induction of motor impairment at 60 mg/kg administered via oral gavage measured after 10 to 60 mins by rotarod method; type: toxicity, organism-based; settings: in vivo
[6] = Terminal elimination half-life in Wistar rat plasma at 10 mg/kg, ip administered as single dose by HPLC-MS/MS analysis; type: ADME, organism-based; settings: read-out: beta t1/2 (converted); how it was run: as §2
HepG2 = assay: Cytotoxicity against human HepG2 cells assessed as reduction in cell viability up to 400 uM after 48 hrs by CellTiter-Glo assay; type: cell-based; settings: hepg2, 48 h
How it was run: (§3)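 HEK293T and HepG2 cells grown in high-glucose DMEM with non-essential amino acids, 10 mM HEPES, penicillin/streptomycin and 10% heat-inactivated FBS. Cells were harvested with trypsin and plated; compound was pin-transferred 3 h later. Incubation was 48 h, then CellTiter-Glo luminescence was read. Controls were DMSO (negative) and a cytotoxic aminoketone (positive). Quadruplicates, three independent runs, normalized to controls, nonlinear regression.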

[7] = Ratio of brain AUC (0 to t) to plasma AUC (0 to t), Kp of the compound in Wistar rat at 10 mg/kg, ip administered as single dose by HPLC-MS/MS analysis; type: ADME, organism-based
Rattus norvegicus [8] = assay: Toxicity in Wistar rat assessed as open arm entries at 10 mg/kg, ip administered for 45 mins measured for 5 min by elevated plus maze apparatus method (reference value: 23.07 +/- 5.47%); type: organism-based; settings: in vivo
Rattus norvegicus [9] = assay: Hyperlocomotor activity in Wistar rat assessed as total distance travelled at 10 mg/kg, ip after 60 mins; type: ADME, organism-based; settings: in vivo, 1 h
[10] = Cmax in Wistar rat plasma at 10 mg/kg, ip administered as single dose measured at 5 to 720 mins post dose by HPLC-MS/MS analysis; type: ADME, organism-based; design: dose 10 mg/kg, route intraperitoneal
How it was run: (§4)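 Male Wistar rats (250-350 g) given a single 10 mg/kg i.p. dose of a 5 mg/ml suspension in 85% distilled water, 14% propylene glycol, 1% Tween 80. Three rats per time point (5, 20, 60, 180, 720 min). Blood and brain were collected after sacrifice. Drug was recovered by solid phase extraction and quantified by HPLC-MS/MS.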

Brain = assay: AUC (0 to 12 hrs) in Wistar rat brain at 10 mg/kg, ip administered as single dose by HPLC-MS/MS analysis; type: ADME, organism-based; design: dose 10 mg/kg, time < 12 hr, route intraperitoneal; settings: in vivo
[11] = Cmax in Wistar rat brain at 10 mg/kg, ip administered as single dose measured at 5 to 720 mins post dose by HPLC-MS/MS analysis; type: ADME, organism-based; design: dose 10 mg/kg, route intraperitoneal; how it was run: as §4
Rattus norvegicus [12] = assay: Toxicity in Wistar rat assessed as average swim speed at 10 mg/kg, ip administered for 45 mins by cued water-maze apparatus method (reference value: 0.21 +/- 0.01 meter/s); type: organism-based; settings: in vivo, 0.75 h
Rattus norvegicus [13] = assay: Toxicity in Wistar rat assessed as closed arm entries at 10 mg/kg, ip administered for 45 mins measured for 5 min by elevated plus maze apparatus method (reference value: 3.63 +/- 0.42); type: organism-based; settings: in vivo
[14] = Tmax in Wistar rat plasma at 10 mg/kg, ip administered as single dose by HPLC-MS/MS analysis; type: ADME, organism-based; how it was run: as §2
[15] = AUC (0 to 12 hrs) in Wistar rat plasma at 10 mg/kg, ip administered as single dose by HPLC-MS/MS analysis; type: ADME, organism-based; design: time < 12 hr, dose 10 mg/kg, route intraperitoneal
[16] = Terminal elimination half-life in Wistar rat brain at 10 mg/kg, ip administered as single dose by HPLC-MS/MS analysis; type: ADME, organism-based; settings: read-out: beta t1/2 (converted); how it was run: as §2
Rattus norvegicus [17] = assay: Toxicity in Wistar rat assessed as total distance traveled at 10 mg/kg, ip administered for 45 mins by cued water-maze method (reference value: 8.04 +/- 1.16 meter); type: organism-based; settings: in vivo, 0.75 h
HEK-293T = assay: Cytotoxicity against HEK293T cells assessed as reduction in cell viability up to 400 uM after 48 hrs by CellTiter-Glo assay; type: cell-based; settings: human; how it was run: as §3
Rattus norvegicus [18] = assay: Toxicity in Wistar rat assessed as grip strength by measuring peak force of pull necessary to overcome strength of animal's grip at 10 mg/kg, ip (reference value: 2.79 +/- 0.16 kg/kg); type: organism-based; settings: in vivo
Rattus norvegicus [19] = assay: Toxicity in Wistar rat assessed as peripheral ring distance at 10 mg/kg, ip administered for 45 mins by cued water-maze method (reference value: 67.44 +/- 4.60%); type: organism-based; settings: in vivo, 0.75 h
Rattus norvegicus [20] = assay: Toxicity in Wistar rat assessed as total distance traveled at 10 mg/kg, ip administered for 45 mins measured for 5 min by elevated plus maze method (reference value: 6.71 +/- 0.56 meter); type: organism-based; settings: in vivo
Liver = assay: Half life in mouse liver microsomes at 10 uM by LC-MS/MS analysis; type: ADME, microsome
How it was run: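 Compound at 10 μM final was preincubated 5 min at 37 °C with NADPH regenerating system in phosphate buffer, pH 7.4. Human or mouse liver microsomes (0.5 mg/mL protein) were added to start the reaction. Samples were taken at 0 (no microsomes) and 10–60 min and measured by LC-MS/MS against an internal standard. Half-life = 0.693/k, with k the slope of ln peak-area ratio versus time. Three experiments, each in duplicate.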

Mus musculus [21] = assay: Neurotoxicity in Swiss Webster mouse assessed as induction of motor impairment at 40 mg/kg administered via oral gavage measured after 10 to 60 mins by rotarod method; type: toxicity, organism-based; settings: in vivo
How it was run: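 Female mice were given a single oral gavage dose of 40 mg/kg, either in 50% PBS/40% propylene glycol/10% DMSO or, for poorly soluble compounds, in 2% polyethylene glycol plus 2.5% hydroxymethyl cellulose. Rotarod performance was tested 10, 30 and 60 min after dosing, with diazepam 5 mg/kg as positive control.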

[22] = Drug metabolism in mouse liver microsomes assessed as CYP450 mediated-O-demethylated 8-chloro-2-(3-hydroxyphenyl)-2H-pyrazolo[4,3-c]quinolin-3(5H)-one metabolite formation after 60 mins by LC-MS analysis; type: ADME; settings: 1 h
How it was run: (§5)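 The 60-min samples from the human or mouse liver microsome incubations (10 µM compound, 0.5 mg/mL protein, NADPH regenerating system, 37 °C, pH 7.4) were run on LC-MS in SIM mode with dual ESI/APCI ionization. The method was calibrated to each component's retention time and mass, and the peak intensities of the parent and O-demethylated metabolites were measured.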

[23] = Drug metabolism in human liver microsomes assessed as CYP450 mediated-O-demethylated 8-chloro-2-(3-hydroxyphenyl)-2H-pyrazolo[4,3-c]quinolin-3(5H)-one metabolite formation after 60 mins by LC-MS analysis; type: ADME; settings: 1 h; how it was run: as §5
Mus musculus [24] = assay: Neurotoxicity in Swiss Webster mouse assessed as induction of motor impairment at 5 mg/kg administered via oral gavage measured after 10 to 60 mins by rotarod method; type: toxicity, organism-based; settings: in vivo
How it was run: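 Female Swiss Webster mice were given diazepam 5 mg/kg by oral gavage as the positive control. Rotarod performance was tested 10, 30 and 60 min after dosing.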

[2H]C([2H])([2H])Oc1ccccc1-n1nc2c3cc(Cl)ccc3[nH]cc-2c1=O
remaining at 1 h, 10 µM [1]: 94.9%
Tmax [2]: 0.78 h
remaining at 1 h, 10 µM [3]: 94.8%
inhibition (INH) [4]: Not Active
Activity (Mus musculus [5]): Non-Toxic
half-life [6]: 3.66 h
Activity (HepG2): Non-Toxic
Kp [7]: 0.15
Activity (Rattus norvegicus [8]): 20.6%
Activity (Rattus norvegicus [9]): Non-Toxic
Cmax [10]: 434 ng/mL
AUC (Brain): 269.03 ng·h/g
Cmax [11]: 65.6 ng/g
Activity (Rattus norvegicus [12]): 0.22 meter/s
Activity (Rattus norvegicus [13]): 3.5
Tmax [14]: 0.78 h
AUC(0-t) at 12 h [15]: 1800 ng·h/mL
half-life [16]: 5.54 h
Activity (Rattus norvegicus [17]): 9.93 m
Activity (HEK-293T): Non-Toxic
Activity (Rattus norvegicus [18]): 2.66 kg/kg
Activity (Rattus norvegicus [19]): 69.34%
Activity (Rattus norvegicus [20]): 6.14 m
t1/2 (Liver): 16.6 h

[2H]C([2H])([2H])Oc1cccc(-n2nc3c4cc(Cl)ccc4[nH]cc-3c2=O)c1
remaining at 1 h, 10 µM [1]: 76.6%
remaining at 1 h, 10 µM [3]: 93%
inhibition (INH) [4]: Not Active
Activity (HepG2): Non-Toxic
Activity (Mus musculus [21]): Non-Toxic
Activity (HEK-293T): Non-Toxic
Drug metabolism [22]: Metabolite_Detected
Drug metabolism [23]: Metabolite_Detected
t1/2 (Liver): 2.8 h

CN1C(=O)CN=C(c2ccccc2)c2cc(Cl)ccc21 [DIAZEPAM]
Activity (Mus musculus [24]): Toxic
